Experiments:
[1] = tested on: vesicular acetylcholine transporter; details: cited from earlier work
σ opioid receptor = details: cited from earlier work
nAchR α3β4 = nAchR α3β4 (Rattus norvegicus, UniProt P04757+P12392); experiment: Radioligand binding assay; details: for ligand efficiency (LE): calculated from Ki
5-HT1B receptor = details: agonist; cited from earlier work
5-HT1A receptor = details: agonist; cited from earlier work
5-HT2 receptor = details: agonist; cited from earlier work
5-HT3 receptor = details: antagonist; cited from earlier work
[2] = target: metabotropic glutamate receptor 2; details: cited from earlier work
[3] = target: metabotropic glutamate receptor 3; details: cited from earlier work
[4] = tested on: inducible human nitric-oxide synthase; details: cited from earlier work
[5] = tested on: brain human nitric-oxide synthase; details: cited from earlier work
[6] = tested on: endothelial human nitric-oxide synthase; details: cited from earlier work
[7] = tested on: human sodium/glucose cotransporter 1; details: cited from earlier work
[8] = tested on: human sodium/glucose cotransporter 2; details: cited from earlier work
carbonic anhydrase II = details: cited from earlier work
histamine H3 receptor = details: cited from earlier work
[9] = target: muscarinic acetylcholine receptor (mAchR) M5 (Homo sapiens, UniProt P08912); experiment: Radioligand binding assay
M5 [10] = experiment: Tango assay, agonist activity on M5; assay type: cell-based
M5 [11] = experiment: Functional assay, antagonist activity on M5; assay type: cell-based
muscarinic receptor M1 = experiment: Radioligand binding assay; details: no significant affinity up to 10 μM
muscarinic receptor M2 = experiment: Radioligand binding assay; details: no significant affinity up to 10 μM
muscarinic M3 receptor [12] = experiment: Radioligand binding assay
muscarinic receptor M4 = experiment: Radioligand binding assay; details: no significant affinity up to 10 μM
muscarinic M3 receptor [13] = experiment: Functional assay, agonist activity on M3; assay type: cell-based
HIV type 1 protease = details: cited from earlier work
[14] = target: muscarinic acetylcholine receptor M1; details: cited from earlier work
[15] = target: muscarinic acetylcholine receptor M2; details: cited from earlier work
[16] = target: human nicotinic acetylcholine receptor (nAchR) α2β4; experiment: Radioligand binding assay
nAchR α4β4 = nAchR α4β4 (Rattus norvegicus, UniProt P09483+P12392); experiment: Radioligand binding assay
Procedure, shortened: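 Ki from radioligand binding run by the NIMH PDSP protocols. Ligand efficiency derived from Ki as LE = −RT(lnKi)/Nheavy ≈ −1.373 log10Ki/Nheavy. R is the gas constant, T is the experimental temperature in Kelvin, and Nheavy is the heavy-atom count. LE is expressed in kcal/mol/heavy atom.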

nAchR α3β4, sequence (P04757 26-499): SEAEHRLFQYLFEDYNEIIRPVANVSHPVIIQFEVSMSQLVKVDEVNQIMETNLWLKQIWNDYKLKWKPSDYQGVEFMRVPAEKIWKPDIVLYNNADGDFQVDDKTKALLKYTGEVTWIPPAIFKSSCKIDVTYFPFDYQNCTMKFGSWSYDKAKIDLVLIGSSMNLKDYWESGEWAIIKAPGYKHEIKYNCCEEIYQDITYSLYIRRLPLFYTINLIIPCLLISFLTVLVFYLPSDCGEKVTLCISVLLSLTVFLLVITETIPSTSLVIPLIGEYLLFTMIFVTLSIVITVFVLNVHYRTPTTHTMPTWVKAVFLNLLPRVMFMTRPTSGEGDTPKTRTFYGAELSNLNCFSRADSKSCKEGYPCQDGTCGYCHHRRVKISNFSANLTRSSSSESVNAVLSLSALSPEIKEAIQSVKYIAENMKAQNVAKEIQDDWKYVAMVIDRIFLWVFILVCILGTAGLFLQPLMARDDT
nAchR α3β4, sequence (P12392 21-495): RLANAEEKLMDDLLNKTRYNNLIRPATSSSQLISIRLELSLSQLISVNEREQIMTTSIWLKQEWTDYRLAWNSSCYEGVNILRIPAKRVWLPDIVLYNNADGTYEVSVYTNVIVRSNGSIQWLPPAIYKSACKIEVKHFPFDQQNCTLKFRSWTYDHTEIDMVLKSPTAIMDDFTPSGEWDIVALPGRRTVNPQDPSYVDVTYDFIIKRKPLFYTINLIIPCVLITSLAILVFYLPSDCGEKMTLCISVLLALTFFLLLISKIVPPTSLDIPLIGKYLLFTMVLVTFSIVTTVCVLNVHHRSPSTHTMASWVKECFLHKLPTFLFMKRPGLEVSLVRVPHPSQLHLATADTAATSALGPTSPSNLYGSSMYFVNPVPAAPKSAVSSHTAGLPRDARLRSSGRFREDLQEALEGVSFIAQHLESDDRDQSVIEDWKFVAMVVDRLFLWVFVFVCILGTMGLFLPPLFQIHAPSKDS
nAchR α4β4, sequence (P09483 31-630): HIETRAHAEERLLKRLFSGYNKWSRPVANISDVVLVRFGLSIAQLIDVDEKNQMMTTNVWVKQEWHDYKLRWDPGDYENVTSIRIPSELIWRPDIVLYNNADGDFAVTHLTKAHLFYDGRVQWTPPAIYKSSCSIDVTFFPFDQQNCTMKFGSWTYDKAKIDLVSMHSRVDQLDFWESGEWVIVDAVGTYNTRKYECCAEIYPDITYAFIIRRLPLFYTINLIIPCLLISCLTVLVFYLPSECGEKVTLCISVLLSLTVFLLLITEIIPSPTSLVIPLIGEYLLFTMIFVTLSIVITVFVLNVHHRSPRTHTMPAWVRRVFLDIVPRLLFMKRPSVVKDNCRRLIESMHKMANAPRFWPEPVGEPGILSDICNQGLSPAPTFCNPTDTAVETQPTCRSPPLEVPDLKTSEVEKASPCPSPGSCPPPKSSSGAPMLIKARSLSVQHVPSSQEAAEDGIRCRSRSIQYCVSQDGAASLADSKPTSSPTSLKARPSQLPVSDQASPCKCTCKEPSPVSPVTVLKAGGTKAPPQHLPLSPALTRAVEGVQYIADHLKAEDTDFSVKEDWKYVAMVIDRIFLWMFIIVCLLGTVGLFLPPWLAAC
nAchR α4β4, sequence (P12392 21-495): as the sequence (P12392 21-495) above
muscarinic acetylcholine receptor (mAchR) M5, sequence (P08912 whole entry): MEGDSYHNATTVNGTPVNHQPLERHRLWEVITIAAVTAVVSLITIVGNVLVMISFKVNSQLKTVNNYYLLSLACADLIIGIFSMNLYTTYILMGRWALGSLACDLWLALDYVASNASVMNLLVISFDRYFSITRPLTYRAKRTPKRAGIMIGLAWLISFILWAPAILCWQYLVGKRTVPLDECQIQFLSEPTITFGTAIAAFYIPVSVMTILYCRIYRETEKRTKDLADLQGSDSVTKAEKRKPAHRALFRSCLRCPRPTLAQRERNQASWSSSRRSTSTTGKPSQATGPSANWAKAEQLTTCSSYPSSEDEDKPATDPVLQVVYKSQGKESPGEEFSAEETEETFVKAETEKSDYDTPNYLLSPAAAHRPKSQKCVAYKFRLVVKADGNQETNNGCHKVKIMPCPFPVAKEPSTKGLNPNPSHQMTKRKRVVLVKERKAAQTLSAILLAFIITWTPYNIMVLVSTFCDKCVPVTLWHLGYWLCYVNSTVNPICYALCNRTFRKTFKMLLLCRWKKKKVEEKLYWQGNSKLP

OC1CCCCC1N1CCC(C2CCCCC2)CC1 (stereo not shown) [CHEMBL21309]
affinity [1]: 40 nM

CN(CCc1ccc2c(c1)OCO2)[C@@H]1CCCC[C@@H]1N1CCCC1 [CHEMBL606938]
IC50 (σ opioid receptor): 0.034 µM

OC1CCCCC1N1CCC(C2CCN(C3CCCCC3O)CC2)CC1 (stereo not shown) [CHEMBL20429]
affinity [1]: 200 nM

Clc1cccc(SC2CCNCC2)n1 [Anpirtoline]
Ki (nAchR α3β4): 3.41 µM | ligand efficiency (LE) (nAchR α3β4): 0.536 kcal/mol/heavy atom | Ki (5-HT1B receptor): 0.028 µM | Ki (5-HT1A receptor): 0.15 µM | Ki (5-HT2 receptor): 1.49 µM | Ki (5-HT3 receptor): 0.03 µM

N[C@@]1(C(=O)O)C[S+]([O-])[C@H]2[C@H](C(=O)O)[C@H]21 (stereo partly shown) [CHEMBL218710]
Ki [2]: 0.508 µM | Ki [3]: 0.447 µM

NC1=NCCCS1 [CHEMBL306541]
IC50 [4]: 2.9 µM | IC50 [5]: 3.2 µM | IC50 [6]: 7.1 µM

CCOc1ccc(Cc2cc([C@@H]3O[C@H](CO)[C@@H](O)[C@H](O)[C@H]3O)ccc2Cl)cc1 [CHEMBL3125318]
IC50 [7]: 3.1 µM | IC50 [8]: […]

NS(=O)(=O)c1cc2c(s1)S(=O)(=O)CCC2 [CHEMBL333193]
affinity (carbonic anhydrase II): 3.3 nM

N#Cc1ccc(Cc2cc([C@@H]3O[C@H](CO)[C@@H](O)[C@H](O)[C@H]3O)ccc2Cl)cc1 [CHEMBL1807550]
IC50 [7]: 0.01 µM | IC50 [8]: 10 µM

N[C@@]1(C(=O)O)CS[C@H]2[C@H](C(=O)O)[C@H]21 [CHEMBL8839]
Ki [2]: 0.0406 µM | Ki [3]: 0.0047 µM

NS(=O)(=O)c1cc2c(s1)SCCC2=O [CHEMBL158261]
affinity (carbonic anhydrase II): 3.6 nM

C[C@@H]1CCCN1CCc1ccccn1 [CHEMBL270807]
Ki (histamine H3 receptor): 0.2 µM

CN(CCc1ccc2ccccc2c1)[C@H]1CCCC[C@H]1N1CCCC1 [CHEMBL606937]
IC50 (σ opioid receptor): 0.037 µM

CCC(=O)OC1(c2ccccc2)CCN(C)CC1C (stereo not shown) [Alphaprodine]
Ki [9]: 0.771 µM | ligand efficiency (LE) ([9]; calculated from Ki): 0.442 kcal/mol/heavy atom | agonist activity on M5 (M5 [10]): no agonist activity | antagonist activity on M5 (M5 [11]): antagonist | affinity (muscarinic receptor M1): > 10 µM | affinity (muscarinic receptor M2): > 10 µM | binding to M3 (muscarinic M3 receptor [12]): did not bind | affinity (muscarinic M3 receptor [12]; no significant affinity up to 10 μM): > 10 µM | affinity (muscarinic receptor M4): > 10 µM | agonist activity on M3 (muscarinic M3 receptor [13]): no agonist activity

O=C1N(Cc2ccc(O)cc2)[C@H](Cc2ccccc2)[C@H](O)[C@@H](O)[C@@H](Cc2ccccc2)N1Cc1ccc(O)cc1 [CHEMBL35860]
Ki (HIV type 1 protease): 0.00012 µM

NC1=NCCCSC1 [CHEMBL186856]
IC50 [4]: 1.2 µM | IC50 [5]: 2.8 µM | IC50 [6]: 10.5 µM

C[C@@H]1OC(=O)[C@H]2C[C@H]3CCCC[C@H]3[C@H](/C=C\[C@H]3CCC[C@H](C)N3C)[C@@H]12 [CHEMBL58824]
IC50 [14]: 0.851 µM | IC50 [15]: 0.851 µM

C[C@@H]1OC(=O)[C@@H]2C[C@@H]3CCCC[C@@H]3[C@@H](/C=C/[C@H]3CCC[C@H](C)N3C)[C@H]12 [CHEMBL301670]
IC50 [14]: 0.427 µM | IC50 [15]: 0.0955 µM

O=C1N(Cc2ccccc2)[C@@H](Cc2ccccc2)[C@H](O)[C@@H](O)[C@H](Cc2ccccc2)N1Cc1ccccc1 [CHEMBL148543]
Ki (HIV type 1 protease): 0.56 µM

NC1CCCC1c1ccccc1 (stereo not shown) [cypenamine]
Ki [16]: 4.65 µM | Ki (nAchR α3β4): 2.69 µM | ligand efficiency (LE) (nAchR α3β4): 0.637 kcal/mol/heavy atom | Ki (nAchR α4β4): 4.11 µM | ligand efficiency (LE) (nAchR α4β4; calculated from Ki): 0.616 kcal/mol/heavy atom

C[C@@H]1CCCN1CCc1ccns1 [CHEMBL255141]
Ki (histamine H3 receptor): 0.017 µM

Reference: PMC6075869 (Journal of medicinal chemistry, 2017)
